Measured values from ChEMBL document CHEMBL1140076, “Discovery and labeling of high-affinity 3,4-diarylpyrazolines as candidate radioligands for in vivo imaging of cannabinoid subtype-1 (CB1) receptors” (J Med Chem, 2008).

Assays:
[1] = test system: Pons; test: Biodistribution in cynomolgus monkey brain pons assessed as standardized uptake value at 65 GBq/umol, iv after 24 mins; format: ADME, organism-based, Macaca fascicularis; conditions: in vivo, 0.4 h
Summary of the method: (§1)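 Anesthetized cynomolgus monkeys (3.4, 4.8 kg; ketamine/xylazine i.m., head in stereotactic frame). [11C] radioligand given as i.v. bolus over about 5 s: 56–100 MBq, 0.33–0.81 µg carrier. Brain scanned on ECAT EXACT HR for 93 min. Regions defined on a monkey brain atlas. Decay-corrected activity expressed as %SUV (% injected activity per g tissue × body weight).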

[2] = Biodistribution in cynomolgus monkey brain striatum assessed as standardized uptake value at 65 GBq/umol, iv after 48 mins; format: ADME, organism-based, Macaca fascicularis; conditions: in vivo, 0.8 h; summary of the method: as §1
[3] = Biodistribution in cynomolgus monkey plasma assessed as unchanged drug level at 65 GBq/umol, iv after 45 mins; format: ADME, organism-based, Macaca fascicularis; conditions: read-out: Activity
Summary of the method: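 Venous blood (1 mL) taken 5, 15, 30 and 45 min after i.v. radioligand in anesthetized monkey. Plasma (0.5 mL) mixed with MeCN containing carrier standard and centrifuged at 2000 × g for 1 min. Supernatant counted, then analyzed by reverse-phase radio-HPLC with a MeCN/0.01 M H3PO4 gradient. Parent expressed as % of plasma radioactivity.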

[4] = Biodistribution in cynomolgus monkey brain striatum assessed as standardized uptake value at 56 GBq/umol, iv after 90 mins; format: ADME, organism-based, Macaca fascicularis; conditions: in vivo, 1.5 h; summary of the method: as §1
[5] = Biodistribution in cynomolgus monkey brain striatum assessed as standardized uptake value at 56 GBq/umol, iv after 1.5 mins; format: ADME, organism-based, Macaca fascicularis; conditions: in vivo, 0.025 h; summary of the method: as §1
[6] = biological target: Cannabinoid receptor 2 (Homo sapiens, UniProt P34972); test: Binding affinity to human CB2 receptor by [35S]GTPgammaS binding assay; format: functional
Cannabinoid receptor 2, sequence (P34972 whole entry): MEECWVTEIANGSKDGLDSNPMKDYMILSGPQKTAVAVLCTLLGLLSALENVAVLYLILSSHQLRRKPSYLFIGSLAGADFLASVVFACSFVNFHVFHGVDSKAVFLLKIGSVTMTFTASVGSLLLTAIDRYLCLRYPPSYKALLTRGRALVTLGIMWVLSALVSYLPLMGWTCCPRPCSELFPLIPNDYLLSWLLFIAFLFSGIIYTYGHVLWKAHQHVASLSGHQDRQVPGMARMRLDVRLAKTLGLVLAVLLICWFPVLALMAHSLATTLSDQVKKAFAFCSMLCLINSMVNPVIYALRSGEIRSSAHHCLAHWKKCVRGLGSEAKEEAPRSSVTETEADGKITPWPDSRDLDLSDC
Summary of the method: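 Recombinant human CB2 membranes (7 µg/well) in buffer with 100 mM NaCl, 5 mM MgCl2, 1 mM EDTA, 50 mM HEPES, 10 µM GDP, 100 µM DTT, 0.01% BSA. Incubation 45 min at 30 °C, then filtration and scintillation counting. Nonspecific binding with 20 µM GTPγS. IC50 converted to Ki by Cheng-Prusoff; triplicates.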

[7] = biological target: 5-hydroxytryptamine receptor 2A (Homo sapiens, UniProt P28223); test: Displacement of [3H]ketanserin from human cloned 5HT2A receptor
5-hydroxytryptamine receptor 2A, sequence (P28223 whole entry): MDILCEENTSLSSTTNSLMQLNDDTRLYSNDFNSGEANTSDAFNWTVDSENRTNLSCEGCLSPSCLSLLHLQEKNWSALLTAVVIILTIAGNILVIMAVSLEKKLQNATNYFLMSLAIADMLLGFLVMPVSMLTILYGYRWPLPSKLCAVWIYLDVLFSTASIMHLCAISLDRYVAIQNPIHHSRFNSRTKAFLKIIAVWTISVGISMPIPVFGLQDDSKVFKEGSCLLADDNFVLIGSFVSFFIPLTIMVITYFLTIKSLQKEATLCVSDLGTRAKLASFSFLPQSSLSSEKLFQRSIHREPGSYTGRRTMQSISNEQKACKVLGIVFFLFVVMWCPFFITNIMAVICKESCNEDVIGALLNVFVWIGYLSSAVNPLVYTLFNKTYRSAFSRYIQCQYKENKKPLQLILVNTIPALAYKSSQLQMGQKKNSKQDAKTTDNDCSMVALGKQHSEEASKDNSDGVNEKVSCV

[8] = biological target: Histamine H2 receptor (Homo sapiens, UniProt P25021); test: Displacement of [3H]tiotidine from human cloned histamine H2 receptor
Histamine H2 receptor, sequence (P25021 whole entry): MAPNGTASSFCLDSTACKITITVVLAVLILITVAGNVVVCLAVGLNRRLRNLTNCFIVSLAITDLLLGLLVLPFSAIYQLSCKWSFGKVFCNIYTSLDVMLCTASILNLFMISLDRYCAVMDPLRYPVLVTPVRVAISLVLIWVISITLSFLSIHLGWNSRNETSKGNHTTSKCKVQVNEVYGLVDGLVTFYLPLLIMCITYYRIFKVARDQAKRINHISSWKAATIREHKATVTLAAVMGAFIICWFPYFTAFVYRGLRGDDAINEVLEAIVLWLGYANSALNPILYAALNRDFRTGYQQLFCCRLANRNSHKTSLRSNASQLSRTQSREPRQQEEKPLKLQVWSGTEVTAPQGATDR

[9] = biological target: Histamine H3 receptor (Homo sapiens, UniProt Q9Y5N1); test: Displacement of [3H]alpha methyl histamine from human cloned histamine H3 receptor
Histamine H3 receptor, sequence (Q9Y5N1 whole entry): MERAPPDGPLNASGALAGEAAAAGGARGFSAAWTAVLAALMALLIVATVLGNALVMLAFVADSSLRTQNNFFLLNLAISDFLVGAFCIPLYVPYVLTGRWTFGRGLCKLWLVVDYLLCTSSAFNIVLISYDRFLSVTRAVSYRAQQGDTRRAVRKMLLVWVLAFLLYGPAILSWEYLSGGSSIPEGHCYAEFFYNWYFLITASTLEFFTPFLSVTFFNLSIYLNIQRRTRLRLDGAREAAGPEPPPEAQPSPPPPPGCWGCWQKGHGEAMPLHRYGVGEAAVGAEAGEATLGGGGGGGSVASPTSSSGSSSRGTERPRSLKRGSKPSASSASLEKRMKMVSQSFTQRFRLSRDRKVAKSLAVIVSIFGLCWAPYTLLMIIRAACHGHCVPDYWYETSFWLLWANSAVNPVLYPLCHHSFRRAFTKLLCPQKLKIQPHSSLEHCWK

[10] = biological target: Cannabinoid receptor 1 (Homo sapiens, UniProt P21554); test: Binding affinity to human CB1 receptor by [35S]GTPgammaS binding assay; format: functional
Cannabinoid receptor 1, sequence (P21554 whole entry): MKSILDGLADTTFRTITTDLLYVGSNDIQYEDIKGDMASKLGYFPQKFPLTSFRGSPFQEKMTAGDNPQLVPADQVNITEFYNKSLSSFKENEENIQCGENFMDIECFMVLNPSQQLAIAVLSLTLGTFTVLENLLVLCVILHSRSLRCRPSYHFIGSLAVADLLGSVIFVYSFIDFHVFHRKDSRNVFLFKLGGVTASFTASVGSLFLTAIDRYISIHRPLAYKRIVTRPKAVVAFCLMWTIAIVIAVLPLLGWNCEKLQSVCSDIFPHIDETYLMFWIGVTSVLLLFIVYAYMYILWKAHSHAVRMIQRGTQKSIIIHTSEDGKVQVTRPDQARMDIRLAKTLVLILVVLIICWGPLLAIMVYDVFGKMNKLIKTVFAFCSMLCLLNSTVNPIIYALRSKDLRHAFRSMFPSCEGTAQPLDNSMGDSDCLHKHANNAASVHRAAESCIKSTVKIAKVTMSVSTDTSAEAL

[11] = Biodistribution in cynomolgus monkey brain striatum assessed as standardized uptake value at 78 GBq/umol, iv after 30 mins; format: ADME, organism-based, Macaca fascicularis; conditions: in vivo, 0.5 h; summary of the method: as §1
[12] = test system: Pons; test: Biodistribution in cynomolgus monkey brain pons assessed as standardized uptake value at 78 GBq/umol, iv after 90 mins; format: ADME, organism-based, Macaca fascicularis; conditions: in vivo, 1.5 h; summary of the method: as §1
[13] = test system: Pons; test: Biodistribution in cynomolgus monkey brain pons assessed as standardized uptake value at 78 GBq/umol, iv after 24 mins; format: ADME, organism-based, Macaca fascicularis; conditions: in vivo, 0.4 h; summary of the method: as §1
[14] = Biodistribution in cynomolgus monkey brain striatum assessed as standardized uptake value at 78 GBq/umol, iv after 90 mins; format: ADME, organism-based, Macaca fascicularis; conditions: in vivo, 1.5 h; summary of the method: as §1
[15] = test system: Brain; test: Biodistribution in 1 mg/kg, iv N-(4-fluorobenzyl)-4-(3-(piperidin-1-yl)-1H-indol-1-ylsulfonyl)benzamide pretreated cynomolgus monkey brain assessed as standardized uptake value at […], iv after 15 mins; format: ADME, organism-based, Macaca fascicularis; design: dose 1 mg/kg, route intravenous; conditions: in vivo, 0.25 h
[16] = test system: Brain; test: Biodistribution in 1 mg/kg, iv N-(4-fluorobenzyl)-4-(3-(piperidin-1-yl)-1H-indol-1-ylsulfonyl)benzamide pretreated cynomolgus monkey brain assessed as standardized uptake value at […], iv after 90 mins; format: ADME, organism-based, Macaca fascicularis; design: dose 1 mg/kg, route intravenous; conditions: in vivo, 1.5 h

IC50 [6] [nM]	Ki [6] [nM]	IC50 [10] [nM]	Ki [10] [nM]	SMILES	other results
				N#[11C]c1ccc(S(=O)(=O)/N=C(\N)N2C[C@H](c3ccccc3)C(c3ccc(Cl)cc3)=N2)cc1	Drug uptake [1]: 125%; Drug uptake [2]: 200%; remaining at 0.75 h [3]: 50%
				N#[11C]c1ccc(S(=O)(=O)/N=C(\N)N2C[C@@H](c3ccccc3)C(c3ccc(Cl)cc3)=N2)cc1	Drug uptake [4]: 95%; Drug uptake [5]: 280%
> 33000	> 5000	2.8	0.5	N#Cc1ccc(S(=O)(=O)/N=C(\N)N2C[C@H](c3ccccc3)C(c3ccc(Cl)cc3)=N2)cc1	Ki [7]: > 7710 nM; Ki [8]: > 10000 nM; Ki [9]: > 10000 nM
> 33000	> 5000	1.9	0.3	N/C(=N\S(=O)(=O)c1ccc(I)cc1)N1C[C@H](c2ccccc2)C(c2ccc(Cl)cc2)=N1	
> 33000	> 5000	104	17.4	N/C(=N\S(=O)(=O)c1ccc(I)cc1)N1C[C@@H](c2ccccc2)C(c2ccc(Cl)cc2)=N1	
> 33000	> 5000	100	16.9	N#Cc1ccc(S(=O)(=O)/N=C(\N)N2C[C@@H](c3ccccc3)C(c3ccc(Cl)cc3)=N2)cc1	
				N#[11C]c1ccc(S(=O)(=O)/N=C(\N)N2CC(c3ccccc3)C(c3ccc(Cl)cc3)=N2)cc1 (racemic)	Drug uptake [11]: 220%; Drug uptake [12]: 124%; Drug uptake [13]: 150%; Drug uptake [14]: 180%; Drug uptake [15]: 175%; Drug uptake [16]: 85%
